Measured values from ChEMBL document CHEMBL3865809, “2-Indolylmethylenebenzofuranones as first effective inhibitors of ABCC2” (Eur J Med Chem, 2016).

Key:
[1] = target: T1, ATP-binding cassette sub-family C member 2 (Homo sapiens, UniProt Q92887); test: Inhibition of ABCC2 (unknown origin) expressed in MDCK2 cells assessed as inhibition of calcein-AM efflux at 5 uM measured after 30 mins in presence of ABCB1 inhibitor GF120918 and ABCC1 inhibitor MK-571 by flow cytometry; format: cell-based; conditions: mdck-ii, 0.5 h
In short: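 Parental and ABCC2-transfected MDCKII cells were seeded at 3 × 10³ cells/well and grown 48 h at 37 °C in 5% CO2. They were then loaded with 25 nM calcein-AM in the presence of GF120918 and […] MK-571. Intracellular fluorescence was read by flow cytometry in the 525/50 nm channel, collecting ≥5000 events.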

[2] = target: T1, ATP-binding cassette sub-family C member 2; test: Inhibition of ABCC2 (unknown origin) expressed in human Flp-InTM-293 cells assessed as inhibition of calcein-AM efflux at 5 uM measured after 30 mins in presence of ABCB1 inhibitor GF120918 and ABCC1 inhibitor MK-571 by flow cytometry; format: cell-based; conditions: 0.5 h
In short: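 A confirmatory calcein-AM efflux assay was run the same way in Flp-In-293 cells stably transfected with ABCC2 (pcDNA5-FRT-ABCC2 plus pOG44, by electroporation) and in parental Flp-In-293 cells. Fluorescence was read by flow cytometry, with % inhibition computed against the parental line.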

[3] = target: T1, ATP-binding cassette sub-family C member 2; test: Inhibition of ABCC2 (unknown origin) expressed in MDCK2 cells assessed as inhibition of calcein-AM efflux measured after 30 mins in presence of ABCB1 inhibitor GF120918 and ABCC1 inhibitor MK-571 by flow cytometry; format: cell-based, MDCK-II
[4] = Cytotoxicity against MDCK2 cells expressing ABCC2 measured after 72 hrs by MTT assay; format: toxicity, cell-based, Canis lupus familiaris, MDCK-II; conditions: dog
In short: (§1)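 MTT assay in parental and ABCC2-transfected MDCKII cells. Cells were seeded so that they stayed below confluence over 72 h at 37 °C, then exposed to compound from […] for 72 h. MTT at 5 mg/mL was added for 3 h. Formazan was dissolved in DMSO/isopropanol 1:1, and A570 was read and corrected at 690 nm. Mean ± SD of at least three independent experiments; DMSO-only controls run in parallel.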

[5] = Cytotoxicity against wild-type MDCK2 cells measured after 72 hrs by MTT assay; format: toxicity, cell-based, Canis lupus familiaris, MDCK-II; conditions: dog; in short: as §1

T1 sequence (Q92887 whole entry): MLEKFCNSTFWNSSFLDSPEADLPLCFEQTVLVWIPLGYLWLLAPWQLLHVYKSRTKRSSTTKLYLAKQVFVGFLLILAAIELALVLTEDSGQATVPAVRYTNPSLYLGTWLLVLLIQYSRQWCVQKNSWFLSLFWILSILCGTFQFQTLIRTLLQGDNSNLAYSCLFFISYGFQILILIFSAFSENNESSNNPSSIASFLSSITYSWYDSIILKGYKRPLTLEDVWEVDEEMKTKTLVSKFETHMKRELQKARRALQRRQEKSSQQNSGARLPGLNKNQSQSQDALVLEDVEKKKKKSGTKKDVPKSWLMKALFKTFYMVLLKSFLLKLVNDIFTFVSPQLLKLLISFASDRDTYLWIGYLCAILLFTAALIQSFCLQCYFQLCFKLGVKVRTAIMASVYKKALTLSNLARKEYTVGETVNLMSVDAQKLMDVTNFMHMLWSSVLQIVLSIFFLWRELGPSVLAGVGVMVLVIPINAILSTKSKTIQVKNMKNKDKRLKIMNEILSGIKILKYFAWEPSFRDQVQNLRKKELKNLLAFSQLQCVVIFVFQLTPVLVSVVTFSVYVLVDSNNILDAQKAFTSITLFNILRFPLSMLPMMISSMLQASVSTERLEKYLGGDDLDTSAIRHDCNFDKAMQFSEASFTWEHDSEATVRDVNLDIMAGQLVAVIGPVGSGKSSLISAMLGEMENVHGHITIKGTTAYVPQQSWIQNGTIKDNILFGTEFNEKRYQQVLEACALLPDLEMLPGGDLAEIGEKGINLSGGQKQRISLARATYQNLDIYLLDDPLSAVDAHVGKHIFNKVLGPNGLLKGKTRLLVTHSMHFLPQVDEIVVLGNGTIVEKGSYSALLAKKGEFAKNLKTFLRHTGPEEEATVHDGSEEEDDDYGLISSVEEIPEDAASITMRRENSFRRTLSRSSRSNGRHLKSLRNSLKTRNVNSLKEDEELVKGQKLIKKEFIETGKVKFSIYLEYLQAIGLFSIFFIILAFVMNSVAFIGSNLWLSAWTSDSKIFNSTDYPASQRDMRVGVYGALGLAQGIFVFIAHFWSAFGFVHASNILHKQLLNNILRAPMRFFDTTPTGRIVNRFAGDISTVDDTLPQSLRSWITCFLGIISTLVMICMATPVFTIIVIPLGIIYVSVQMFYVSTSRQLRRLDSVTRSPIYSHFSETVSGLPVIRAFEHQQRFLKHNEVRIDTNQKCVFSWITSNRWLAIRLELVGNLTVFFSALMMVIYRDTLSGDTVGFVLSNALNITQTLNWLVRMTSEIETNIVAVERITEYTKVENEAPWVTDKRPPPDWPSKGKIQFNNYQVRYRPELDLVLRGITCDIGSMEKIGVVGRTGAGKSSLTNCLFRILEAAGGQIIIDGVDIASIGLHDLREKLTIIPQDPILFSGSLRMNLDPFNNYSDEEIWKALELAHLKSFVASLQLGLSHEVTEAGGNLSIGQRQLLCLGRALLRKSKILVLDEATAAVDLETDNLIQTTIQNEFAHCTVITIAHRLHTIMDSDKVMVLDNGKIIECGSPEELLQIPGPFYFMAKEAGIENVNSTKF

inhibition (INH) [1] | inhibition (INH) [2] | IC50 [3] | Compound | IC50 at 72 h [4] | IC50 at 72 h [5]
Active | Active | 13.9 µM | CCCCn1cc(/C=C2\Oc3cc(O)cc(O)c3C2=O)c2cc(OC)ccc21 |  | 
Active | Active | 9 µM | CCCCn1c(/C=C2\Oc3cc(O)cc(O)c3C2=O)cc2ccccc21 |  | 
Active | Active | 11.1 µM | Cn1c(/C=C2\Oc3cc(O)cc(O)c3C2=O)cc2ccccc21 |  | 
Active | Active | 10.6 µM | CC(C)=CCn1cc(/C=C2\Oc3cc(O)cc(O)c3C2=O)c2ccccc21 |  | 
Active | Active | 10.5 µM | O=C1/C(=C/c2cn(CC3CCCCC3)c3ccccc23)Oc2cc(O)cc(O)c21 |  | 
Active | Active | 12.2 µM | O=C1/C(=C/c2cn(Cc3ccccc3)c3ccccc23)Oc2cc(O)cc(O)c21 |  | 
Active | Active | 17.5 µM | COc1cccc(Cn2cc(/C=C3\Oc4cc(O)cc(O)c4C3=O)c3ccccc32)c1 |  | 
Active | Active | 14.4 µM | O=C1/C(=C/c2cn(Cc3cccc(Br)c3)c3ccccc23)Oc2cc(O)cc(O)c21 |  | 
Active | Active | 11.4 µM | CCCCn1c(C)c(/C=C2\Oc3cc(O)cc(O)c3C2=O)c2ccccc21 |  | 
Active | Active | 4.5 µM | CCCCn1cc(/C=C2\Oc3cc(O)cc(O)c3C2=O)c2cccc(C)c21 | > 50 µM | > 50 µM
Active | Active | 6.3 µM | CCCCn1cc(/C=C2\Oc3cc(O)cc(O)c3C2=O)c2cccc(OC)c21 |  | 
Active | Active | 4.8 µM | CCCCn1cc(/C=C2\Oc3cc(O)cc(O)c3C2=O)c2cc(C)ccc21 | > 50 µM | > 50 µM
Active | Active | 17.8 µM | CCn1cc(/C=C2\Oc3cc(O)cc(O)c3C2=O)c2cc(Br)ccc21 |  | 
Active | Active | 4.5 µM | Cn1cc(/C=C2\Oc3cc(O)cc(O)c3C2=O)c2cc(Br)ccc21 | > 50 µM | > 50 µM
Active | Active | 15.8 µM | O=C1/C(=C/c2cn(CC3CCCCC3)c3ccc(Br)cc23)Oc2cc(O)cc(O)c21 |  | 
Active | Active | 8.2 µM | CCCCn1c(/C=C2\Oc3cc(O)cc(O)c3C2=O)c(C)c2ccccc21 |  | 
Active | Active | 15.4 µM | CCCCn1cc(/C=C2\Oc3cc(O)cc(O)c3C2=O)c2cc(Br)ccc21 |  | 
Active | Active | 7.3 µM | COc1ccc2c(c1)c(/C=C1\Oc3cc(O)cc(O)c3C1=O)cn2Cc1cccc(Br)c1 |  | 
Active | Active | 4.1 µM | COc1ccc2c(c1)c(/C=C1\Oc3cc(O)cc(O)c3C1=O)cn2CC1CCCCC1 | > 50 µM | > 50 µM
